Source: article PMC10925991 (Heliyon, 2024)

Experiments:
[1] = system: RPE-1 human normal Retina pigmented epithelium cells; test: MTT anti-proliferative assay, RPE-1; assay type: cell-based; conditions: RPE-1, 48 h, read-out: IC50 (μM) ± SD RPE-1
In short: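 RPE-1 cells were grown at 37 °C (5% CO₂, humidified) in RPMI-1640 with 10% heat-inactivated FBS and 100 U/mL penicillin/streptomycin. After 24 h, the medium was changed to serum-free, and serial dilutions of test compound in DMSO were added for 48 h. MTT solution (2.5 mg/mL) was then added for 4 h, formazan was dissolved in DMSO, and A590 was read. Triplicates were repeated on three days. % cytotoxicity = (1 − As/Ab) × 100, from which IC50 was derived.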

[2] = system: MCF-7 breast adenocarcinoma cells; test: MTT anti-proliferative assay, MCF-7; assay type: cell-based; conditions: Homo sapiens, MCF7, 48 h, read-out: IC50 (μM) ± SD MCF-7

| IC50 [2] [µM] | SMILES | IC50 [1] [µM] |
| --- | --- | --- |
| 32.5 ± 1.3 | O=c1[nH]c(N2CCOCC2)nc2nc(-c3ccccc3)cc(-c3ccc4ccccc4n3)c12 [Compound 7b, 2-morpholino-7-phenyl-5-(quinolin-2-yl) pyrido [2,3-d] pyrimidin-4(3H)-one] | 43.5 ± 1.5 |
| 21.8 ± 2.2 | Clc1ccc(Nc2nc(Nc3ccc(Cl)cc3)c3c(-c4ccc5ccccc5n4)cc(-c4ccccc4)nc3n2)cc1 [Compound 13b, N^2, N^4-bis(4-chlorophenyl)-7-phenyl-5-(quinolin-2-yl) pyrido [2,3-d] pyrimidine-2,4-diamine] | 32.4 ± 1.7 |
| 15.1 ± 2.3 | O=c1c2c(-c3ccc4ccccc4n3)cc(-c3ccccc3)nc2nc2n(-c3ccccc3)nc(-c3ccccc3)n12 [Compound 5a, 1,3,8-triphenyl-6-(quinolin-2-yl) pyrido [2,3-d] [1,2,4] triazolo[4,3-a] pyrimidin-5(1H)-one] | 26.4 ± 1.4 |
| 23.9 ± 2.1 | c1ccc(Nc2nc(Nc3ccccc3)c3c(-c4ccc5ccccc5n4)cc(-c4ccccc4)nc3n2)cc1 [Compound 13a, N^2, N^4,7-triphenyl-5-(quinolin-2-yl) pyrido [2,3-d] pyrimidine-2,4-diamine] | 34.7 ± 1.3 |
| 19.2 ± 1.5 | c1ccc(-c2cc(-c3ccc4ccccc4n3)c3c(N4CCOCC4)nc(N4CCOCC4)nc3n2)cc1 [Compound 14b, 4,4'-(7-phenyl-5-(quinolin-2-yl)pyrido [2,3-d]pyrimidine-2,4-diyl) dimorpholine] | 29.3 ± 1.1 |
| 31.2 ± 1.8 | O=c1[nH]c(N2CCNCC2)nc2nc(-c3ccccc3)cc(-c3ccc4ccccc4n3)c12 [Compound 7a, 7-phenyl-2-(piperazin-1-yl)-5-(quinolin-2-yl) pyrido [2,3-d] pyrimidin-4(3H)-one] | 42.1 ± 1.9 |
| 22.5 ± 2.3 | COc1ccc(Nc2nc(Nc3ccc(OC)cc3)c3c(-c4ccc5ccccc5n4)cc(-c4ccccc4)nc3n2)cc1 [Compound 13c, N^2, N^4-bis(4-methoxyphenyl)-7-phenyl-5-(quinolin-2-yl) pyrido [2,3-d] pyrimidine-2,4-diamine] | 33.2 ± 1.4 |
| 18.7 ± 1.9 | c1ccc(-c2cc(-c3ccc4ccccc4n3)c3c(N4CCNCC4)nc(N4CCNCC4)nc3n2)cc1 [Compound 14a, 7-phenyl-2,4-di (piperazin-1-yl)-5-(quinolin-2-yl) pyrido [2,3-d] pyrimidine] | 28.1 ± 1.6 |

The next lines start with the compound.

| SMILES | IC50 [2] [µM] | IC50 [1] [µM] |
| --- | --- | --- |
| CSc1nc(Cl)c2c(-c3ccc4ccccc4n3)cc(-c3ccccc3)nc2n1 [Compound 10, 4-chloro-2-(methylthio)-7-phenyl-5-(quinolin-2-yl) pyrido[2,3-d] pyrimidine] | 40.1 ± 2.3 | 50.4 ± 1.8 |
| O=C(O)c1ccccc1Nc1nc(Nc2ccccc2C(=O)O)c2c(-c3ccc4ccccc4n3)cc(-c3ccccc3)nc2n1 [Compound 15, 2,2'-((7-phenyl-5-(quinolin-2-yl)pyrido [2,3-d]pyrimidine-2,4-diyl)bis(azanediyl)) dibenzoic acid] | 27.1 ± 1.2 | 38.2 ± 1.1 |
| O=c1c2ccccc2[nH]c2nc3nc(-c4ccccc4)cc(-c4ccc5ccccc5n4)c3c(=O)n12 [Compound 9, 2-phenyl-4-(quinolin-2-yl)-5H-pyrido [2′,3':4,5] pyrimido [2,1-b] quinazoline-5,7(12H)-dione] | 8.1 ± 2.1 | 21.2 ± 1.1 |
| COc1cccc2c1C(=O)c1c(O)c3c(c(O)c1C2=O)C[C@@](O)(C(=O)CO)C[C@@H]3O[C@H]1C[C@H](N)[C@H](O)[C@H](C)O1 [Doxorubicin, reference compound] | 10.5 ± 2.2 | 30.1 ± 3.1 |
| O=c1[nH]c(=S)[nH]c2nc(-c3ccccc3)cc(-c3ccc4ccccc4n3)c12 [Compound 1, 7-phenyl-5-(quinolin-2-yl)-2-thioxo-2,3-dihydropyrido[2,3-d] pyrimidin-4(1H)-one] | 45.5 ± 2.5 | 54.2 ± 2.3 |
| CNC(=O)c1cc(Oc2ccc(NC(=O)Nc3ccc(Cl)c(C(F)(F)F)c3)cc2)ccn1 [Sorafenib, reference compound] | 31 |  |
| CS(=O)(=O)CCNCc1ccc(-c2ccc3ncnc(Nc4ccc(OCc5cccc(F)c5)c(Cl)c4)c3c2)o1 [lapatinib, reference compound] | 136 |  |
| CS(=O)(=O)c1nc2nc(-c3ccccc3)cc(-c3ccc4ccccc4n3)c2c(=O)[nH]1 [Compound 6, 2-(methylsulfonyl)-7-phenyl-5-(quinolin-2-yl) pyrido [2,3-d] pyrimidin-4(3H)-one] | 37.8 ± 1.4 | 47.3 ± 1.7 |
| NNc1nc(NN)c2c(-c3ccc4ccccc4n3)cc(-c3ccccc3)nc2n1 [Compound 11, 2,4-dihydrazinyl-7-phenyl-5-(quinolin-2-yl) pyrido [2,3-d] pyrimidine] | 29.5 ± 1.5 | 40.1 ± 1.6 |
| O=C(O)c1ccccc1Nc1nc2nc(-c3ccccc3)cc(-c3ccc4ccccc4n3)c2c(=O)[nH]1 [Compound 8, 2-((4-oxo-7-phenyl-5-(quinolin-2-yl)-3,4-dihydropyrido[2,3-d]pyrimidin-2-yl)amino) benzoic acid] | 35.4 ± 1.1 | 45.2 ± 1.5 |
| CSc1nc2nc(-c3ccccc3)cc(-c3ccc4ccccc4n3)c2c(=O)[nH]1 [Compound 2, 2-(methylthio)-7-phenyl-5-(quinolin-2-yl) pyrido [2,3-d] pyrimidin-4(3H)-one] | 43.2 ± 2.2 | 52.6 ± 1.9 |
| O=c1c2ccccc2nc2n1c1nc(-c3ccccc3)cc(-c3ccc4ccccc4n3)c1c1nc3ccccc3c(=O)n12 [Compound 16, 8-phenyl-6-(quinolin-2-yl)-11H,18H-pyrido [3′,2':5,6] pyrimido [2,1-b:4,3-b'] diquinazoline-11,18-dione] | 6.2 ± 1.3 | 17.5 ± 1.8 |
